For assay [1], the system named is Aorta. Briefly: Vasorelaxant activity in potassium depolarized guinea pig aortic strip assessed as inhibition of calcium-induced contraction at 50 uM. It counts as functional. Particulars: Cavia porcellus.
Assay [2] can be described thus: Negative inotropic activity against potassium-induced contraction in guinea pig left atrium assessed as decrease in developed tension. The class given is functional, tissue-based. The conditions noted are these: Cavia porcellus, Cardiac atrium.
The nature of assay [3]: Negative chronotropic activity against potassium-induced contraction in guinea pig left atrium assessed as decrease atrial rate at 10 uM relative to control. It counts as functional, Cavia porcellus, Cardiac atrium. More on the design: scale not given: the % may be the effect or the level left.
A short description of assay [4]: Negative inotropic activity against potassium-induced contraction in guinea pig left atrium assessed as decrease in developed tension at 1 uM relative to control. More on the design: scale not given: the % may be the effect or the level left. The class given is functional, Cavia porcellus, Cardiac atrium.
Assay [5] can be described thus: Antiarrhythmic activity in sinusoidal alternating current-induced guinea pig left atrium assessed as increase in current strength at which extra beats occur at 10 uM measured every 30 mins. The class given is functional, Cavia porcellus, Cardiac atrium. The gist of the method:
(§1)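 Isolated guinea pig left atria, electrically driven at 1 Hz, were exposed to sinusoidal alternating current to induce arrhythmia. The read-out was the rise in the ac-arrhythmia threshold over concentrations up to 100 μM.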

Assay [6] in a line: Negative chronotropic activity against potassium-induced contraction in guinea pig left atrium assessed as decrease atrial rate. The class given is functional, tissue-based. The conditions noted are these: Cavia porcellus, Cardiac atrium.
A short description of assay [7]: Negative inotropic activity against potassium-induced contraction in guinea pig left atrium assessed as decrease in developed tension at 5 uM relative to control. The class given is functional, Cavia porcellus, Cardiac atrium. More on the design: scale not given: the % may be the effect or the level left.
Assay [8] in a line: Antiarrhythmic activity in sinusoidal alternating current-induced guinea pig left atrium assessed as increase in current strength at which extra beats occur at 1 uM measured every 30 mins. It counts as functional, Cavia porcellus, Cardiac atrium. The gist of the method: as §1
Assay [9] in a line: Negative chronotropic activity against potassium-induced contraction in guinea pig left atrium assessed as decrease atrial rate at 50 uM relative to control. It counts as functional, Cavia porcellus, Cardiac atrium. Also on record: scale not given: the % may be the effect or the level left.
The nature of assay [10]: Negative inotropic activity against potassium-induced contraction in guinea pig left atrium assessed as decrease in developed tension at 50 uM relative to control. It counts as functional, Cavia porcellus, Cardiac atrium. Also on record: scale not given: the % may be the effect or the level left.
A short description of assay [11]: Antiarrhythmic activity in sinusoidal alternating current-induced guinea pig left atrium assessed as increase in current strength at which extra beats occur measured every 30 mins. It counts as functional, tissue-based. Particulars: Cavia porcellus, Cardiac atrium, 0.5 h. The gist of the method: as §1
Assay [12] can be described thus: Antiarrhythmic activity in sinusoidal alternating current-induced guinea pig left atrium assessed as increase in current strength at which extra beats occur at 100 uM measured every 30 mins. It counts as functional, Cavia porcellus, Cardiac atrium. In a few lines: as §1
Assay [13] is described as follows: Cardioprotective effect in Langendorff perfused guinea pig spontaneously beating […] assessed as duration of ventricular action potential at 10 uM (RVb = 140 to 161 +/- 2 to 8 ms). The class given is functional, Cavia porcellus, Cardiac ventricle. The gist of the method: (§2)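 Whole guinea pig hearts were Langendorff-perfused and their ECG recorded at graded concentrations. Intervals read were PR (atrioventricular conduction time), QT (ventricular action potential duration) and QRS (intraventricular conduction time).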

Assay [14] can be described thus: Cardioprotective effect in Langendorff perfused guinea pig spontaneously beating […] assessed as duration of ventricular action potential at 1 uM (RVb = 140 to 161 +/- 2 to 8 ms). It counts as functional, Cavia porcellus, Cardiac ventricle. The gist of the method: as §2
Assay [15] in a line: Cardioprotective effect in Langendorff perfused guinea pig spontaneously beating […] assessed as atrioventicular conduction time at 1 uM (RVb = 50 to 55 +/- 1 to 4 ms). The class given is functional. Particulars: Cavia porcellus. In a few lines: as §2
Assay [16] can be described thus: Ratio of compound to auinidine for antiarrhythmic activity in sinusoidal alternating current-induced guinea pig left atrium. The class given is functional, Cavia porcellus, Cardiac atrium. The gist of the method:
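The antiarrhythmic EC50 was taken from the ac-arrhythmia threshold rise in 1 Hz-driven guinea pig left atria, using probit analysis.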

Assay [17] is described as follows: Cardioprotective effect in Langendorff perfused guinea pig spontaneously beating […] assessed as duration of ventricular action potential at 0.1 uM (RVb = 140 to 161 +/- 2 to 8 ms). The class given is functional, Cavia porcellus, Cardiac ventricle. In a few lines: as §2
A short description of assay [18]: Cardioprotective effect in Langendorff perfused guinea pig spontaneously beating […] assessed as duration of ventricular action potential at 0.01 uM (RVb = 140 to 161 +/- 2 to 8 ms). The class given is functional, Cavia porcellus, Cardiac ventricle. In a few lines:
as §2

Assay [19] can be described thus: Cardioprotective effect in Langendorff perfused guinea pig spontaneously beating […] assessed as duration of ventricular action potential at 0.001 uM (RVb = 140 to 161 +/- 2 to 8 ms). The class given is functional, Cavia porcellus, Cardiac ventricle. In a few lines:
as §2

Assay [20] in a line: Cardioprotective effect in Langendorff perfused guinea pig spontaneously beating […] assessed as intraventicular conduction time at 10 uM (RVb = 19 to 24 +/- 1 to 2 ms). The conditions noted are these: Cavia porcellus. It counts as functional. The gist of the method:
as §2

The nature of assay [21]: Cardioprotective effect in Langendorff perfused guinea pig spontaneously beating […] assessed as intraventicular conduction time at 1 uM (RVb = 19 to 24 +/- 1 to 2 ms). The class given is functional. The conditions noted are these: Cavia porcellus. In a few lines:
as §2

A short description of assay [22]: Cardioprotective effect in Langendorff perfused guinea pig spontaneously beating […] assessed as intraventicular conduction time at 0.1 uM (RVb = 19 to 24 +/- 1 to 2 ms). Particulars: Cavia porcellus. The class given is functional. The gist of the method:
as §2

Assay [23] is described as follows: Cardioprotective effect in Langendorff perfused guinea pig spontaneously beating […] assessed as intraventicular conduction time at 0.01 uM (RVb = 19 to 24 +/- 1 to 2 ms). Particulars: Cavia porcellus. It counts as functional. In a few lines: as §2
Assay [24] can be described thus: Cardioprotective effect in Langendorff perfused guinea pig spontaneously beating […] assessed as intraventicular conduction time at 0.001 uM (RVb = 19 to 24 +/- 1 to 2 ms). It counts as functional. The conditions noted are these: Cavia porcellus. The gist of the method: as §2
The nature of assay [25]: Cardioprotective effect in Langendorff perfused guinea pig spontaneously beating […] assessed as atrioventicular conduction time at 10 uM (RVb = 50 to 55 +/- 1 to 4 ms). The class given is functional. Particulars: Cavia porcellus. In a few lines:
as §2

Assay [26] is described as follows: Cardioprotective effect in Langendorff perfused guinea pig spontaneously beating […] assessed as atrioventicular conduction time at 0.1 uM (RVb = 50 to 55 +/- 1 to 4 ms). Particulars: Cavia porcellus. The class given is functional. In a few lines:
as §2

The nature of assay [27]: Cardioprotective effect in Langendorff perfused guinea pig spontaneously beating […] assessed as atrioventicular conduction time at 0.01 uM (RVb = 50 to 55 +/- 1 to 4 ms). It counts as functional. Particulars: Cavia porcellus. In a few lines: as §2
The nature of assay [28]: Cardioprotective effect in Langendorff perfused guinea pig spontaneously beating […] assessed as atrioventicular conduction time at 0.001 uM (RVb = 50 to 55 +/- 1 to 4 ms). The class given is functional. Particulars: Cavia porcellus. The gist of the method: as §2
Assay [29] concerns Heart. Briefly: Cardioprotective effect in Langendorff perfused guinea pig spontaneously beating […] assessed as heart rat at 0.001 uM (RVb = 175 to 190 +/- 5 to 11 bpm). The class given is functional, Cavia porcellus.
Assay [30] deals with Heart. Briefly: Cardioprotective effect in Langendorff perfused guinea pig spontaneously beating […] assessed as heart rat at 0.01 uM (RVb = 175 to 190 +/- 5 to 11 bpm). The class given is functional, Cavia porcellus.
Assay [31] deals with Heart. Briefly: Cardioprotective effect in Langendorff perfused guinea pig spontaneously beating […] assessed as heart rat at 0.1 uM (RVb = 175 to 190 +/- 5 to 11 bpm). It counts as functional, Cavia porcellus.
Assay [32] concerns Heart. Briefly: Cardioprotective effect in Langendorff perfused guinea pig spontaneously beating […] assessed as heart rat at 1 uM (RVb = 175 to 190 +/- 5 to 11 bpm). It counts as functional, Cavia porcellus.
Assay [33] has as its system Heart. Briefly: Cardioprotective effect in Langendorff perfused guinea pig spontaneously beating […] assessed as heart rat at 10 uM (RVb = 175 to 190 +/- 5 to 11 bpm). It counts as functional, Cavia porcellus.
Assay [34] concerns Aorta. The assay is described as follows: Vasorelaxant activity in potassium depolarized guinea pig aortic strip assessed as inhibition of calcium-induced contraction at 100 uM. The class given is functional. Particulars: Cavia porcellus.
A short description of assay [35]: Negative inotropic activity against potassium-induced contraction in guinea pig left atrium assessed as decrease in developed tension at 0.5 uM relative to control. It counts as functional, Cavia porcellus, Cardiac atrium. Also on record: scale not given: the % may be the effect or the level left.
A short description of assay [36]: […] chronotropic activity against potassium-induced contraction in guinea pig left atrium assessed as decrease atrial rate at 100 uM relative to control. The class given is functional, Cavia porcellus, Cardiac atrium. More on the design: scale not given: the % may be the effect or the level left.
The nature of assay [37]: Negative chronotropic activity against potassium-induced contraction in guinea pig left atrium assessed as decrease atrial rate at 100 uM relative to control. The class given is functional, Cavia porcellus, Cardiac atrium. Also on record: scale not given: the % may be the effect or the level left.
Assay [38] can be described thus: Antiarrhythmic activity in sinusoidal alternating current-induced guinea pig left atrium assessed as increase in current strength at which extra beats occur at 50 uM measured every 30 mins. The class given is functional, Cavia porcellus, Cardiac atrium. In a few lines:
as §1

A short description of assay [39]: Negative inotropic activity against potassium-induced contraction in guinea pig left atrium assessed as decrease in developed tension at 0.1 uM relative to control. The class given is functional, Cavia porcellus, Cardiac atrium. More on the design: scale not given: the % may be the effect or the level left.

This note sets out measurements from ChEMBL document CHEMBL1177711, “Novel quinolizidinyl derivatives as antiarrhythmic agents: 2. Further investigation” (J Med Chem, 2010).

The structures appear in SMILES notation.

Take `Cc1cccc(C)c1NC[C@@H]1CCCN2CCCC[C@H]12`: in the assay on Aorta [1], the inhibition at 50 µM is 27%. Further, the EC50 in assay [2] worked out at 0.023 µM. Further, the Activity turned out to be 40% in [3], 75% in [4] and 28% in [5].

Turning to `COc1ccc2c(c1)nc(Cc1ccccc1)c(=O)n2C[C@H]1CCCN2CCCC[C@@H]12`, the inhibition at 50 µM in the assay on Aorta [1] turned out to be 18%. Further, the EC50 in assay [6] came out at 2.75 µM; in [2], 0.11 µM. Also, the results for the Activity in assay [3], in assay [7] and in assay [8] were 62%, 86% and 14%, respectively.

In the case of `Cc1cccc(C)c1NCC[C@@H]1CCCN2CCCC[C@H]12`, the inhibition at 50 µM in the assay on Aorta [1] was determined as 28%. Also, the EC50 in assay [6] came to 6.89 µM; in [2], 0.34 µM; in assay [11], 0.46 µM. Also, the Activity in assay [9] came to 72%; in assay [10], 89%; in assay [12], 208%; in assay [13] it was 175 ms; in [14], 170 ms; in [17], 160 ms. Further, the Activity amounted to 157 ms in assay [18]; 154 ms in [19]; 182 bpm in the assay on Heart [29]; 171 bpm in the assay on Heart [30]; 163 bpm in the assay with Heart [31]; 142 bpm in the assay on Heart [32]. In the assay with Heart [33], the Activity came out at 136 bpm. Moreover, the AV conduction time in assay [15] came to 58 ms; in assay [25], 59 ms; in assay [26] it was 57 ms; in assay [27], 56 ms; in assay [28] it was 53 ms. Moreover, the Ratio in assay [16] is given as 3. Besides, the intraventricular conduction time in assay [20] was found to be 21 ms; in assay [21], 20 ms; in [22], 20 ms; in [23], 19 ms; in assay [24] it was 19 ms.

Consider `COc1cc(C(=O)NC[C@@H]2CCCN3CCCC[C@H]23)cc(OC)c1OC`, for which the inhibition at 100 µM with Aorta [34] was 7%. Also, the EC50 was determined as 0.017 µM in assay [2] and 2.62 µM in [11]. For the same compound, the figures for the Activity in assay [35], in assay [5] and in assay [36] were 79%, 56% and 11%, respectively.

Turning to `Cc1cccc(C)c1NC(=O)CSC[C@@H]1CCCN2CCCC[C@H]12` [LUPINYLTHIOACETYLANILIDE], the Activity was determined as 30% in assay [37]; 67% in assay [38]; 168 ms in assay [13]; 164 ms in assay [14]; 48% in assay [39]; 157 ms in assay [17]. Besides, the Activity in assay [18] was determined as 155 ms; in assay [19], 150 ms; with Heart [29], 181 bpm; in the assay on Heart [30] it was 175 bpm; in the assay on Heart [31] it was 171 bpm; in the assay with Heart [32], 166 bpm. The Activity with Heart [33] amounted to 156 bpm. In [11], the EC50 stood at 0.59 µM. Also, the AV conduction time in assay [15] came out at 55 ms; in assay [25], 60 ms; in assay [26], 53 ms; in assay [27], 51 ms; in [28], 52 ms. Also, the intraventricular conduction time is 23 ms in [20]; 24 ms in assay [21]; 24 ms in assay [22]; 22 ms in assay [23]; 22 ms in assay [24].
